According to ChEMBL document CHEMBL3286272, “Synthesis, biological, and biophysical studies of DAG-indololactones designed as selective activators of RasGRP” (Bioorg Med Chem, 2014):
The source made the active and inactive calls.

Columns and labels:
Assay type in all cases: cell-based
[1] = biological target: T1, Ras guanyl-releasing protein 3 (Homo sapiens) (UniProt Q8IV61); experiment: Activation of RasGRP3 (unknown origin) overexpressed in HEK293 cells assessed as ERK1/2 phosphorylation at 0.1 to 30 uM after 30 mins by Western blot analysis
T1 sequence (whole entry): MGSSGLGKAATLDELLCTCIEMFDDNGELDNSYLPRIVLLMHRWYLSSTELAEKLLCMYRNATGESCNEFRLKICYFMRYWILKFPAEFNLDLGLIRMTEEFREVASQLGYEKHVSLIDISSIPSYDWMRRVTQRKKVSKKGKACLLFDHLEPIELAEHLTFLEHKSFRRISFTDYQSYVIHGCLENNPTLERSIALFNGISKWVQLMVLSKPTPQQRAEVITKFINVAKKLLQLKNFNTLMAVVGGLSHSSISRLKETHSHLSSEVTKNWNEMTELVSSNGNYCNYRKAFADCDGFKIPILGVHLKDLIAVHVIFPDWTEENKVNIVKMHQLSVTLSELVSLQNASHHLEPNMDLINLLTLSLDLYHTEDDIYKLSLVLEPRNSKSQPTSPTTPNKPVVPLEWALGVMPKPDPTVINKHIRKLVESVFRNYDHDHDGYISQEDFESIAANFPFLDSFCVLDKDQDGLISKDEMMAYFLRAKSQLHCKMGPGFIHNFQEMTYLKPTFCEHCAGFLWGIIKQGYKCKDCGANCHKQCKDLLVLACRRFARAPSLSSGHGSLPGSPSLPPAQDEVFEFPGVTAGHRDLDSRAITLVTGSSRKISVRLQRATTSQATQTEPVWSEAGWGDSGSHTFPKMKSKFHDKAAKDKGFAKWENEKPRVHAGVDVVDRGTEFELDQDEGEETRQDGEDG

[2] = biological target: Protein kinase C delta type (Homo sapiens) (UniProt Q05655); experiment: Activation of PKC-delta in HEK293 cells assessed as protein phosphorylation at S299 at 0.1 to 30 uM after 30 mins by Western blot analysis
[3] = biological target: Protein kinase C delta type (Homo sapiens) (UniProt Q05655); experiment: Binding affinity to recombinant human GFP-tagged PKC-delta expressed in human LNCAP cells assessed as induction of protein translocation from plasma membrane to internal membrane at 1000 nM after 2 to 10 mins by confocal microscopic analysis
Summary of the method: (§1)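 Human GFP-PKCδ or GFP-RasGRP3 is expressed transiently in LNCaP cells, which were plated at 80,000 cells/ml, transfected after 48 h and imaged live 24 h after transfection. Cells are treated with ligand ([…]) or PMA (1000 nM). Confocal images (488 nm excitation, 500–530 nm emission) are taken every 30 s for 30 min. Representative images, n = 3–6.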

[4] = biological target: Protein kinase C delta type (Homo sapiens) (UniProt Q05655); experiment: Activation of PKC-delta in HEK293 cells overexpressing RasGRP3 assessed as protein phosphorylation at S299 at 0.1 to 30 uM after 30 mins by Western blot analysis
[5] = biological target: T1, Ras guanyl-releasing protein 3 (Homo sapiens); experiment: Binding affinity to recombinant human GFP-tagged RasGRP3 expressed in human LNCAP cells assessed as induction of protein translocation from plasma membrane to internal membrane at 1000 nM after 2 to 10 mins by confocal microscopic analysis; summary of the method: as §1
[6] = biological target: T1, Ras guanyl-releasing protein 3 (Homo sapiens); experiment: Activation of RasGRP3 (unknown origin) overexpressed in HEK293 cells assessed as protein phosphorylation at T133 at 0.1 to 30 uM after 30 mins by Western blot analysis

Measured: Activity

Chain of Protein kinase C delta type (Homo sapiens) (Q05655 whole entry, looked up): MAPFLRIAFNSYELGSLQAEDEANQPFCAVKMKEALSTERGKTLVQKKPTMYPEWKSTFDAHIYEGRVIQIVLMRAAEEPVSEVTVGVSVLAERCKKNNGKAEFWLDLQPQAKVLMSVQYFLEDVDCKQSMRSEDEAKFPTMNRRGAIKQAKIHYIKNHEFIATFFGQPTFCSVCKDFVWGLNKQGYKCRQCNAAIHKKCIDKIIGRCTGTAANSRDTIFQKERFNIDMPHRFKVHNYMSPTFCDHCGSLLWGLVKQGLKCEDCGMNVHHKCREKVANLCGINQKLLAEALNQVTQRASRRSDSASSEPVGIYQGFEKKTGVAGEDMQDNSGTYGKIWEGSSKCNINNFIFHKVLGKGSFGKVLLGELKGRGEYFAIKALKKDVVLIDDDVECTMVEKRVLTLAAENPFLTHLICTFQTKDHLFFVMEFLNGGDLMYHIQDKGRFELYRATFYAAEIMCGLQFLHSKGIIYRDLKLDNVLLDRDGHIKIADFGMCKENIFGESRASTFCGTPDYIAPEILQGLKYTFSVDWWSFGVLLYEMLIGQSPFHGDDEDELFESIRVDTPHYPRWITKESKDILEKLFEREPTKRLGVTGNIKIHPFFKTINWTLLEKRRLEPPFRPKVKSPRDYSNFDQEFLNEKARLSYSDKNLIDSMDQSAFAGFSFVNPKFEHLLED

CCCCCCCCCCCCCC(=O)O[C@@H]1[C@@H](C)[C@@]2(O)[C@@H](C=C(CO)C[C@]3(O)C(=O)C(C)=C[C@@H]23)[C@@H]2C(C)(C)[C@]12OC(C)=O
active: [1] | [2] | [3] | [4] | [5] | [6]

CCCC(=O)O[C@@H]1[C@@H](C)[C@@]2(O)[C@@H](C=C(CO)C[C@]3(O)C(=O)C(C)=C[C@@H]23)[C@@H]2C(C)(C)[C@]12OC(=O)CCC
active: [3] | [5]
